Data: ChEMBL document CHEMBL4725495, “Resorufin Enters the Photodynamic Therapy Arena: A Monoamine Oxidase Activatable Agent for Selective Cytotoxicity” (ACS Med Chem Lett, 2020)
The source made the active and inactive calls. No cut-off for these calls is given here.

Tests used:
[1] = tested on: MCF7; test: Photocytotoxicity against human MCF-7 cells assessed as reduction in cell viability irradiated with 595 nm LED for 4 hrs measured after 24 hrs by MTT assay; format: functional, cell-based; conditions: MCF7, light or radiation study
How it was run: (§1)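 Cells incubated with varying R1 concentrations, then irradiated 4 h with 595 nm LED (20 mW/cm2); viability read by MTT assay; IC50 from concentration–viability curves.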

[2] = tested on: SH-SY5Y; test: Photocytotoxicity against human SH-SY5Y cells assessed as reduction in cell viability irradiated with 595 nm LED for 4 hrs measured after 24 hrs by MTT assay; format: functional, cell-based; conditions: light or radiation study; how it was run: as §1
[3] = Photocytotoxicity against […] cells assessed as reduction in cell viability irradiated with 595 nm LED for 4 hrs measured after 24 hrs by MTT assay; format: cell-based; conditions: NIH3T3, light or radiation study; how it was run: as §1
[4] = tested on: SH-SY5Y; test: Photocytotoxicity against human SH-SY5Y cells assessed as reduction in cell viability for 30 mins followed by irradiation with LED light after 30 mins by MTTassay; format: functional, cell-based; conditions: light or radiation study, 0.5 h
How it was run: (§2)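 Cells incubated with varying R1 concentrations, then irradiated 30 min with 595 nm LED (20 mW/cm2); viability by MTT assay; IC50 from curves.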

[5] = Photocytotoxicity against […] cells assessed as reduction in cell viability for 30 mins followed by irradiation with LED light after 30 mins by MTTassay; format: cell-based; conditions: nih3t3, 0.5 h; how it was run: as §2
[6] = tested on: SH-SY5Y; test: Induction of ROS production in human SH-SY5Y cells assessed as green emission irradiation with LED light for 30 mins measured after 3 hrs incubation by DCFH-DA staining based fluorescence microscopy; format: functional, cell-based
How it was run: (§3)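 Cells loaded with R1 for 3 h and with DCFH2-DA ROS sensor, then irradiated 30 min with LED (20 mW/cm2); green emission from oxidized sensor imaged by fluorescence microscopy.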

[7] = tested on: SH-SY5Y; test: Induction of ROS production in human SH-SY5Y cells irradiation with LED light for 30 mins measured after 3 hrs by DCFH-DA staining based fluorescence microscopy in presence of clorgyline; format: functional, cell-based
How it was run: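 SH-SY5Y cells pretreated 30 min with clorgyline (0.1 μM), then incubated 3 h with R1 plus DCFH2-DA sensor and irradiated 30 min with LED (20 mW/cm2); green fluorescence imaged.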

[8] = tested on: NIH3T3; test: Induction of ROS production in […] cells irradiation with LED light for 30 mins measured after 3 hrs by DCFH-DA staining based fluorescence microscopy; format: functional, cell-based; how it was run: as §3
[9] = tested on: SH-SY5Y; test: Induction of apoptosis in human SH-SY5Y cells assessed as apoptotic cells incubated in dark for 4 hrs at 2.5 uM by Annexin V-FITC/PI staining based confocal microscopy; format: functional, cell-based
How it was run: (§4)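 SH-SY5Y cells incubated with R1 (2.5 μM), kept dark or irradiated 4 h with 595 nm LED (20 mW/cm2), then stained with annexin V-FITC (green, early apoptosis) and propidium iodide (red, late apoptotic/necrotic); confocal imaging.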

[10] = tested on: SH-SY5Y; test: Induction of apoptosis in human SH-SY5Y cells assessed as necrotic cells level irradiated with 595 nm LED for 4 hrs at 2.5 uM by Annexin V-FITC/PI staining based confocal microscopy; format: functional, cell-based; how it was run: as §4
[11] = tested on: SH-SY5Y; test: Induction of apoptosis in human SH-SY5Y cells assessed as early apoptotic cells level irradiated with 595 nm LED for 4 hrs at 2.5 uM by Annexin V-FITC/PI staining based confocal microscopy; format: functional, cell-based; how it was run: as §4
[12] = tested on: SH-SY5Y; test: Induction of apoptosis in human SH-SY5Y cells assessed as late apoptotic cells level irradiated with 595 nm LED for 4 hrs at 2.5 uM by Annexin V-FITC/PI staining based confocal microscopy; format: functional, cell-based; how it was run: as §4
[13] = tested on: SH-SY5Y; test: Photocytotoxicity against human SH-SY5Y cells assessed as cell viability at 2.5 uM irradiated with 595 nm LED for 4 hrs measured after 24 hrs by MTT assay; format: functional; conditions: light or radiation study, read-out: Activity; how it was run: as §1
[14] = Photocytotoxicity against […] cells assessed as cell viability at 2.5 uM irradiated with 595 nm LED for 4 hrs measured after 24 hrs by MTT assay; format: cell-based, NIH3T3; conditions: read-out: Activity; how it was run: as §1
[15] = tested on: SH-SY5Y; test: Photocytotoxicity against human SH-SY5Y cells assessed as cell viability in dark at 2.5 uM measured after 24 hrs by MTT assay; format: functional, cell-based
How it was run: (§5)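 Cells incubated with varying R1 concentrations and kept in the dark in parallel with irradiated plates; viability by MTT assay.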

[16] = Photocytotoxicity against […] cells assessed as cell viability in dark at 2.5 uM measured after 24 hrs by MTT assay; format: cell-based; conditions: nih3t3, 24 h; how it was run: as §5
[17] = tested on: SH-SY5Y; test: Induction of ROS production in human SH-SY5Y cells assessed as green emission irradiation with LED light after 30 mins in presence of NaN3 measured after 3 hrs incubation by DCFH-DA staining based fluorescence microscopy; format: functional, cell-based
How it was run: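 SH-SY5Y cells pretreated with NaN3 as 1O2 quencher, then incubated with R1 and DCFH2-DA and irradiated with LED (20 mW/cm2); sensor green emission imaged by fluorescence microscopy.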

[18] = target: T1, Amine oxidase [flavin-containing] A (Homo sapiens, UniProt P21397); test: Prodrug activation assessed as MAO-A (unknown origin) mediated drug activation measuring increase in emission signal at 620 nm at 10 uM over 3 hrs by fluorescence spectroscopy
T1 sequence (P21397 whole entry): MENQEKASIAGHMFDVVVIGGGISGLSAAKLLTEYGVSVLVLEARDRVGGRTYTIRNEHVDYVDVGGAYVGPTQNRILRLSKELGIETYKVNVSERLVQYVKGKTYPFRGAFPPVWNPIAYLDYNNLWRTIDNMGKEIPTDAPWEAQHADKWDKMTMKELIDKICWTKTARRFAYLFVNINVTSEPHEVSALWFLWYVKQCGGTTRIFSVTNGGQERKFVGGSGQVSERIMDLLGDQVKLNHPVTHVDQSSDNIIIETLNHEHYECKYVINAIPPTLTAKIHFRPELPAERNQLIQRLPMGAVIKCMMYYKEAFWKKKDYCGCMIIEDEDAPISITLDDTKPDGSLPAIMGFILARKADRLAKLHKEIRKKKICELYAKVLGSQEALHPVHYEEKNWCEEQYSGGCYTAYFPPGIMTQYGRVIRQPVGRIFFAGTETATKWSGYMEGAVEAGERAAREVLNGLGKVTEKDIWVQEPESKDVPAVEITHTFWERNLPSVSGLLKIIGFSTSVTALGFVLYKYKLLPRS

[19] = target: T2, Amine oxidase [flavin-containing] B (Homo sapiens, UniProt P27338); test: Prodrug activation assessed as MAO-B (unknown origin) mediated drug activation measured increase in emission signal at 620 nm at 10 uM over 3 hrs by fluorescence spectroscopy
T2 sequence (P27338 whole entry): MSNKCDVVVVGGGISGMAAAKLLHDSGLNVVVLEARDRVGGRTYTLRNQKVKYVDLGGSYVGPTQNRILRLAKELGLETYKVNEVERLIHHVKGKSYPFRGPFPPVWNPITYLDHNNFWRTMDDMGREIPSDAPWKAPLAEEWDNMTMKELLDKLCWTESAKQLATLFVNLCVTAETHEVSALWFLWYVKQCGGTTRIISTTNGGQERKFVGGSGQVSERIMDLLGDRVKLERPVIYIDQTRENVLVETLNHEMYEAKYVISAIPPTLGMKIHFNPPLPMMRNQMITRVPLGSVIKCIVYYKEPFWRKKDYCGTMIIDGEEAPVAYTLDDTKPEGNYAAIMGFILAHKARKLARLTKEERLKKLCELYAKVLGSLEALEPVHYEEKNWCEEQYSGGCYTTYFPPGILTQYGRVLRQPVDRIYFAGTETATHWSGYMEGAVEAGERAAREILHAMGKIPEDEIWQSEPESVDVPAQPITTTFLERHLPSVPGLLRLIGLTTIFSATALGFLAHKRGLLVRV

[20] = Photostability in pH 7.4 PBS buffer at 408/500 nm irradiated with 595 nm LED for 4 hrs; format: physicochemical; conditions: pH 7.4, 4 h
[21] = Induction of singlet oxygen generation using PBS buffer assessed as decrease in absorbance of ADMDA at 380 nm irradiated with 595 nm LED; format: functional
How it was run: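 R1 (10 μM) pretreated with MAO-A or MAO-B (20 μg/mL) in PBS pH 7.4, 1% DMSO, with water-soluble anthracene trap ADMDA; kept dark 2 min, then irradiated with 595 nm LED (20 mW/cm2); ADMDA absorbance at 380 nm followed.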

[22] = tested on: SH-SY5Y; test: Induction of ROS production in human SH-SY5Y cells in dark measured 3 hrs by DCFH2-DA fluorescence assay relative to control
[23] = target: T1, Amine oxidase [flavin-containing] A; test: Prodrug activation assessed as MAO-A (unknown origin) mediated drug activation by measuring red shift of absorption maxima at 588/595 nm at 10 uM for 3 hrs by absorption spectroscopy

With `NCCCOc1ccc2nc3ccc(=O)cc-3oc2c1I` the IC50 [1] was 4 µM, the IC50 [2] was 0.42 µM and the IC50 [3] was 6.5 µM. The IC50 [4] was 1.9 µM, the Activity [5] was “Non-Toxic” and the Activity [6] was “Active”. The Activity [7] was “inactive”, the Activity [8] was “inactive” and the Activity [9] was “inactive”. For the same compound, the Activity [10] was “Active”, the Activity [11] was “Active” and the Activity [12] was “Active”. For the same compound, the viability at 2.5 µM [13] was 3%, the viability at 24 h, 2.5 µM [14] was 70% and the Activity [15] was “inactive”. The Activity [16] was “Non-Toxic”, the Activity [17] was “inactive” and the Activity [18] was “Not Active”. The Activity [19] was “Not Active”, the Stabilty [20] was “Stable” and the Activity [21] was “inactive”. The Activity [22] was “inactive” and the Activity [23] was “Active”.
